Measured values as given in ChEMBL document CHEMBL4261537, “Synthesis and pharmacological evaluation of multi-functional homoisoflavonoid derivatives as potent inhibitors of monoamine oxidase B and cholinesterase for the treatment of Alzheimer's disease” (Medchemcomm, 2017).

How the values were obtained:
[1] = Selectivity index, ratio of IC50 for equine serum BuChE to IC50 for electric eel AChE
[2] = target: T1, Amine oxidase [flavin-containing] B (Homo sapiens, UniProt P27338); test: Inhibition of recombinant human MAO-B assessed as reduction in H2O2 production using p-tyramine as substrate preincubated for 15 mins followed by substrate addition by Amplex red reagent based fluorescence assay
T1 sequence (P27338 whole entry): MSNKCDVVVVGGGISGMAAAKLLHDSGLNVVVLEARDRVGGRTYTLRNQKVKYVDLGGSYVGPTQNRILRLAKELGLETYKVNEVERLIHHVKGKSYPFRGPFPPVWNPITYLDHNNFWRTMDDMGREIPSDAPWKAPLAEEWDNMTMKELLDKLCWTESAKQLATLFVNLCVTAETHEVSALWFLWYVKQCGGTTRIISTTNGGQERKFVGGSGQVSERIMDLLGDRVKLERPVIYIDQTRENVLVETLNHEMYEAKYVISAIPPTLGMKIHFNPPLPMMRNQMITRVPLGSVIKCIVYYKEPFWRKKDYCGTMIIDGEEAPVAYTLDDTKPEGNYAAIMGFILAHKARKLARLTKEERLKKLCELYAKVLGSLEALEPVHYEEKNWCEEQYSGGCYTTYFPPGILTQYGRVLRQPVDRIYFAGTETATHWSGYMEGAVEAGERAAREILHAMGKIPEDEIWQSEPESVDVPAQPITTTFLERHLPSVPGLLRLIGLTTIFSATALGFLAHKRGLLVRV
How it was run: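 Human MAO-A or MAO-B, each set to the same control reaction velocity. Preincubated with compound 15 min at 37°C in the dark, in sodium phosphate buffer with DMSO. Then 200 μM Amplex Red (final) added with 1 U/mL HRP and 1 mM p-tyramine. Run in triplicate, mean ± SD.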

[3] = target: Acetylcholinesterase (Homo sapiens, UniProt P22303); test: Inhibition of human erythrocytes AChE using acetylthiocholine iodide as substrate preincubated for 5 mins followed by substrate addition measured at 1 to 3 mins time interval by Ellman's method
Sequence of Acetylcholinesterase (Homo sapiens, UniProt P22303) (P22303 whole entry): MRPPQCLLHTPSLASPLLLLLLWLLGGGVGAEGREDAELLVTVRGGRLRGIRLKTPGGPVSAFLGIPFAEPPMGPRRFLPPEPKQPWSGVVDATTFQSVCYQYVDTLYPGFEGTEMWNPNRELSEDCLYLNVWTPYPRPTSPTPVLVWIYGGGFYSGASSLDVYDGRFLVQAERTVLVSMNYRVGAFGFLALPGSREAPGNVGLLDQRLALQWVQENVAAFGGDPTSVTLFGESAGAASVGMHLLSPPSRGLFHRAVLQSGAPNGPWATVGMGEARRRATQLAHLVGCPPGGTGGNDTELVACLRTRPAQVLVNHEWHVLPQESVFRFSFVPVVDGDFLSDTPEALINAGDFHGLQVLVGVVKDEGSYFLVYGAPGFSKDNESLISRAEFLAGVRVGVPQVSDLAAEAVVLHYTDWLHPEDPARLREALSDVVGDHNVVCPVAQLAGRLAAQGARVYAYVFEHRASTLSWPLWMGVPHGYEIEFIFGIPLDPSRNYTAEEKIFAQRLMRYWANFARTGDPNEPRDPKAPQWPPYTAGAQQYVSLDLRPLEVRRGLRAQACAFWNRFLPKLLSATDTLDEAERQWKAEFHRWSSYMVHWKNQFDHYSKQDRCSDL

[4] = species on record: Homo sapiens; test: Selectivity index, ratio of IC50 for human serum BuChE to IC50 for human erythrocytes AChE
[5] = target: T2, Cholinesterase (Equus caballus, UniProt P81908); test: Inhibition of equine serum BuChE using S-butyrylthiocholine iodide as substrate preincubated for 5 mins followed by substrate addition measured at 1 to 3 mins time interval by Ellman's method; type: ADME
T2 sequence (P81908 whole entry): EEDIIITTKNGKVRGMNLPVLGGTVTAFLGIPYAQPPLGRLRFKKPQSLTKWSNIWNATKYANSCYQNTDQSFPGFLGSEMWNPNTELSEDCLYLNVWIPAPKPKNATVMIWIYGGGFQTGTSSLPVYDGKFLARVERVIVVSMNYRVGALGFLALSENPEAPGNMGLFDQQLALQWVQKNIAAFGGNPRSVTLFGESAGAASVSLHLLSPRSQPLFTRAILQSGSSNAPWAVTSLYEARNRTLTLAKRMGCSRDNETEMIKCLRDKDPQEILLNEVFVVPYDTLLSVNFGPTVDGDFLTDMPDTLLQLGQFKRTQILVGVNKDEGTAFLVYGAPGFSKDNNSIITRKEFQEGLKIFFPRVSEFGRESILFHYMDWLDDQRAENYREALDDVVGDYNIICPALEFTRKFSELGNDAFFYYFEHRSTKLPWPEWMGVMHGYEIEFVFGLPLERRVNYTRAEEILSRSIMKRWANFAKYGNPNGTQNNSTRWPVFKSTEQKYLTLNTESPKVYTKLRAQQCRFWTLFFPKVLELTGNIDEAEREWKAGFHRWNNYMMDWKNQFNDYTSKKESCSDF

[6] = target: T3, Cholinesterase (Homo sapiens, UniProt P06276); test: Inhibition of human serum BuChE at 100 uM using S-butyrylthiocholine iodide as substrate preincubated for 5 mins followed by substrate addition measured at 1 to 3 mins time interval by Ellman's method
T3 sequence (P06276 whole entry): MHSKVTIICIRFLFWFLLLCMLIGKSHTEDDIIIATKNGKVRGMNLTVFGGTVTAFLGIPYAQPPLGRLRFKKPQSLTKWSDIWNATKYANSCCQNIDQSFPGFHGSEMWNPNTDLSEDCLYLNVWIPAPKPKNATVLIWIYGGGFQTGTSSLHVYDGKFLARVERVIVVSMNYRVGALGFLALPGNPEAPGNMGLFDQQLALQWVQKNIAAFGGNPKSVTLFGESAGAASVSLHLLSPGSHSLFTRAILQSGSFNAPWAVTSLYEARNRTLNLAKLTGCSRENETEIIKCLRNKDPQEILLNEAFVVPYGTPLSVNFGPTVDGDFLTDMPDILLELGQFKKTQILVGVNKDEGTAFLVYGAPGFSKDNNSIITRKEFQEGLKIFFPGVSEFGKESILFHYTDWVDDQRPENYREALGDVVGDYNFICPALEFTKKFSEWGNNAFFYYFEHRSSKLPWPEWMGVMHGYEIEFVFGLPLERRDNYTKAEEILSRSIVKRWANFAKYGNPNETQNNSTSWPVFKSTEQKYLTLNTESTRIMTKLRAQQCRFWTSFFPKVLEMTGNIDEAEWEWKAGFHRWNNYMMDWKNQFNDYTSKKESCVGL
How it was run: (§1)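 Ellman assay: compound diluted in 50 mM Tris-HCl pH 8.0 with 0.1 M NaCl, 0.02 M MgCl2 (DMSO 1%). Preincubated 5 min at 37°C with 1.5 mM DTNB and BuChE (0.12 U/mL in Tris with 0.1% BSA); 15 mM S-butyrylthiocholine iodide added; absorbance at 405 nm read at 0, 1, 2, 3 min.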

[7] = target: T4, Acetylcholinesterase (Electrophorus electricus, UniProt O42275); test: Inhibition of electric eel AChE using acetylthiocholine iodide as substrate preincubated for 5 mins followed by substrate addition measured at 1 to 3 mins time interval by Ellman's method
T4 sequence (O42275 whole entry): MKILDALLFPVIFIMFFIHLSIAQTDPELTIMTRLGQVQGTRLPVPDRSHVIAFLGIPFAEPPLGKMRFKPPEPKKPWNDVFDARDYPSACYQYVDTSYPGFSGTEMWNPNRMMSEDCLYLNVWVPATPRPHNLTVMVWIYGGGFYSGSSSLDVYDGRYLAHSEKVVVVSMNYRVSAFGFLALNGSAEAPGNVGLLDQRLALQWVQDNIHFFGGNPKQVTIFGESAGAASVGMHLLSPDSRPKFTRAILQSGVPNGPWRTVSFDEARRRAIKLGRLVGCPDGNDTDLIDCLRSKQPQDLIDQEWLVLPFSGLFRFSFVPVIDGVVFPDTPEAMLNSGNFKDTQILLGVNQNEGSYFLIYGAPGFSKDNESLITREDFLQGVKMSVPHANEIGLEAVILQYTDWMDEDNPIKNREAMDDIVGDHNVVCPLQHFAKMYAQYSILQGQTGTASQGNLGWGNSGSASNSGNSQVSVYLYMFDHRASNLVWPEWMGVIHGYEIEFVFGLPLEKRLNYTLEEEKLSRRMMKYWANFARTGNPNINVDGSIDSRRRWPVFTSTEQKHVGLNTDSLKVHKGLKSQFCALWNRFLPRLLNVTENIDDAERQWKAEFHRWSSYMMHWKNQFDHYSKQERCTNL

[8] = species on record: Homo sapiens; test: Selectivity index, ratio of IC50 for recombinant human MAO-A to IC50 for recombinant human MAO-B
[9] = target: T5, Amine oxidase [flavin-containing] A (Homo sapiens, UniProt P21397); test: Inhibition of recombinant human MAO-A assessed as reduction in H2O2 production at 100 uM using p-tyramine as substrate preincubated for 15 mins followed by substrate addition by Amplex red reagent based fluorescence assay
T5 sequence (P21397 whole entry): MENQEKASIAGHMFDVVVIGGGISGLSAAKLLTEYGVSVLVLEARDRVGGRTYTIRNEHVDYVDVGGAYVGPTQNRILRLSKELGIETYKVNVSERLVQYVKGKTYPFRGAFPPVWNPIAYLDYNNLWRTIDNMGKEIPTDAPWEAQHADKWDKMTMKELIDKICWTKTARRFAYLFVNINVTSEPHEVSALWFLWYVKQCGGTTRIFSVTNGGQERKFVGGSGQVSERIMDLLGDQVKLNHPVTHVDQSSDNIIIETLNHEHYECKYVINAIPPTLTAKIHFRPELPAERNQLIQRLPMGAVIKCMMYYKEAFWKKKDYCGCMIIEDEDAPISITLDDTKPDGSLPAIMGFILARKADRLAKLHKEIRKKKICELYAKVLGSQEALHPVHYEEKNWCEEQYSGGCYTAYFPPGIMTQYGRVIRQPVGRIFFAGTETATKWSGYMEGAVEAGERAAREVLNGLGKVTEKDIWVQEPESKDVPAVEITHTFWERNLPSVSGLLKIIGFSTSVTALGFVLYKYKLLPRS
How it was run: (§2)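 Human MAO-A or MAO-B, each set to the same control reaction velocity. Preincubated with compound 15 min at 37°C in the dark, in sodium phosphate buffer with DMSO. Then 200 μM Amplex Red (final) added with 1 U/mL HRP and 1 mM p-tyramine. Resorufin fluorescence read at 37°C (ex 545/em 590 nm), background from enzyme-free wells subtracted. Run in triplicate, mean ± SD.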

[10] = target: T2, Cholinesterase; test: Inhibition of equine serum BuChE at 100 uM using S-butyrylthiocholine iodide as substrate preincubated for 5 mins followed by substrate addition measured at 1 to 3 mins time interval by Ellman's method; details: horse; how it was run: as §1
[11] = target: T3, Cholinesterase; test: Inhibition of human serum BuChE using S-butyrylthiocholine iodide as substrate preincubated for 5 mins followed by substrate addition measured at 1 to 3 mins time interval by Ellman's method; type: ADME
[12] = tested on: Mus musculus; test: Acute toxicity in Kunming mouse assessed as damage to liver up to 2000 mg/kg, po administered as single dose measured after 14 days; type: organism-based; details: in vivo, 336 h
How it was run: (§3)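 Male Kunming mice given one oral dose (0, 677, 1333, 2000 mg/kg) in 0.5% CMC-Na after a 12 h fast; after 14 days of observation, animals sacrificed and liver, heart and kidneys visually examined for damage.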

[13] = target: T1, Amine oxidase [flavin-containing] B; test: Time-dependent inhibition of recombinant human MAO-B at 0.003 uM using p-tyramine as substrate preincubated for 15 to 60 mins followed by substrate addition and compound dilution to IC50 by Amplex red reagent based fluorescence assay
[14] = target: T1, Amine oxidase [flavin-containing] B; test: Reversible inhibition of recombinant human MAO-B at 0.003 uM using p-tyramine as substrate preincubated for 15 to 60 mins followed by substrate addition and compound dilution to IC50 by Amplex red reagent based fluorescence assay
[15] = tested on: Mus musculus; test: Acute toxicity in Kunming mouse assessed as change in body weight up to 2000 mg/kg, po administered as single dose up to 2 weeks; type: organism-based; details: in vivo, 336 h
[16] = target: T5, Amine oxidase [flavin-containing] A; test: Inhibition of recombinant human MAO-A assessed as reduction in H2O2 production using p-tyramine as substrate preincubated for 15 mins followed by substrate addition by Amplex red reagent based fluorescence assay
[17] = target: T1, Amine oxidase [flavin-containing] B; test: Non-competitive inhibition of recombinant human MAO-B assessed as reduction in H2O2 production at 0.015 to 0.06 uM using p-tyramine as substrate preincubated for 15 mins followed by substrate addition by Lineweaver-Burk plot analysis
[18] = Effective permeability of the compound at 0.1 mg/ml after 16 hrs by PAMPA; type: ADME; details: read-out: Peff
How it was run: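 Porcine brain lipid in dodecane (20 mg/mL) coated on PVDF filter. Compound stock 5 mg/mL in DMSO, diluted 50-fold into PBS/EtOH (70:30) to 0.1 mg/mL in donor wells; acceptor holds PBS/EtOH (70:30). Incubated 16 h at 25°C. UV plate read at five wavelengths, four wells, at least three runs. Pe derived from acceptor absorbance versus theoretical equilibrium absorbance.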

[19] = target: T4, Acetylcholinesterase; test: Mixed-type inhibition of electric eel AChE using varying levels of acetylthiocholine iodide as substrate measured at 1 to 3 mins time interval by Lineweaver-Burk plot analysis
How it was run: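 Electric eel AChE assayed by Ellman's method at […] substrate 0.05-0.25 mM, without inhibitor and with inhibitor at 0.5, 1.0 or 2.0 μM; activity read at 0, 1, 2, 3 min. Lineweaver–Burk plots built; their slopes plotted against inhibitor concentration, Ki taken as the negative x-axis intercept.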

[20] = tested on: Mus musculus; test: Acute toxicity in Kunming mouse assessed as damage to heart up to 2000 mg/kg, po administered as single dose measured after 14 days; type: organism-based; details: in vivo, 336 h; how it was run: as §3
[21] = tested on: Mus musculus; test: Acute toxicity in Kunming mouse assessed as fatality up to 2000 mg/kg, po administered as single dose up to 2 weeks; type: organism-based; details: in vivo, 336 h
How it was run: (§4)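 Male Kunming mice (18-22g), acclimatised 4 days, fasted 12 h; single oral dose of 677, 1333 or 2000 mg/kg suspended in 0.5% CMC-Na (0.4 ml per mouse), vehicle group 0 mg/kg; 20 mice in 4 groups. Watched continuously for 4 h for abnormal behaviour and deaths, then intermittently to 24 h; observation over 14 days.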

[22] = tested on: Mus musculus; test: Acute toxicity in Kunming mouse assessed as change in mental behavior up to 2000 mg/kg, po administered as single dose up to 2 weeks; type: organism-based; details: in vivo, 336 h; how it was run: as §4
[23] = tested on: Mus musculus; test: Acute toxicity in Kunming mouse assessed as damage to kidney up to 2000 mg/kg, po administered as single dose measured after 14 days; type: organism-based; details: in vivo, 336 h; how it was run: as §3
[24] = target: T1, Amine oxidase [flavin-containing] B; test: Inhibition of recombinant human MAO-B assessed as reduction in H2O2 production at 100 uM using p-tyramine as substrate preincubated for 15 mins followed by substrate addition by Amplex red reagent based fluorescence assay; how it was run: as §2

SMILES	Ratio IC50 [1]	IC50 [2] [µM]	IC50 [3] [µM]	Ratio IC50 [4]	IC50 [5] [µM]	IC50 [7] [µM]	Ratio IC50 [8]	inhibition (INH) [9]	IC50 [11] [µM]	IC50 [16] [µM]	further results
O=C1/C(=C/c2ccc(OCCCN3CCN(Cc4ccccc4)CC3)cc2)COc2ccccc21	87.8	38.6	4.72	> 21.2	89.5	1.02	> 2.59	Not Active	–	–	inhibition (INH) [6]: Not Active
O=C1/C(=C/c2ccc(O)cc2)COc2ccccc21	> 2.25	0.242	99.9	1.01	–	44.4	> 413	Not Active	–	–	inhibition (INH) [10]: Not Active; inhibition (INH) [6]: Not Active
CN(C)CCOc1ccc(/C=C2\COc3ccccc3C2=O)cc1	32.3	0.0372	0.657	14.2	28.7	0.89	1024	–	9.31	38.1	Activity [12]: Non-Toxic; TDI [13]: Not Active; inhibition (INH) [14]: Active; Activity [15]: Non-Toxic; Ki [17]: 0.551 µM; Papp at 16 h, 0.1 mg/ml [18]: 10.6 ×10⁻⁶ cm/s; Ki [19]: 0.404 µM; Activity [20]: Non-Toxic; Activity [21]: Non-Toxic; Activity [22]: Non-Toxic; Activity [23]: Non-Toxic
CCN(CC)CCCOc1ccccc1/C=C1\COc2ccccc2C1=O	0.0892	–	–	–	4.89	54.8	–	Not Active	–	–	inhibition (INH) [24]: Not Active
CCN(CC)CCOc1ccc(/C=C2\COc3ccccc3C2=O)cc1	28	0.0381	3.29	7.17	28.9	1.03	1220	–	23.6	46.6	–
CCN(CC)CCOc1cccc(/C=C2\COc3ccccc3C2=O)c1	0.403	0.824	30.3	0.34	1.68	4.16	97.1	–	10.3	80	–
O=C1/C(=C/c2ccc(OCCCCCCN3CCN(Cc4ccccc4)CC3)cc2)COc2ccccc21	> 1.65	> 100	–	–	–	60.8	> 1	Not Active	–	–	inhibition (INH) [10]: Not Active
CCN(CC)CCCCOc1ccc(/C=C2\COc3ccccc3C2=O)cc1	0.756	2.86	14.1	0.801	4.61	6.1	18.5	–	11.3	52.9	–
